Tests used:
Rat [1] = assay: concentration in plasma after dosing; conditions: dosed: Isoeugenol, 17 mg/kg, oral, Male, F344/N
Rat [2] = assay: concentration in plasma after dosing; conditions: dosed: Isoeugenol, 70 mg/kg, oral, Male, F344/N
Rat [3] = assay: concentration in plasma after dosing; conditions: dosed: Isoeugenol, 70 mg/kg, oral, Male, F344/N; remark: listed apart in the source
Rat [4] = assay: concentration in plasma after dosing; conditions: dosed: Isoeugenol, 17 mg/kg, oral, Female, F344/N
Rat [5] = assay: concentration in plasma after dosing; conditions: dosed: Isoeugenol, 17 mg/kg, oral, Male, F344/N; remark: listed apart in the source
Rat [6] = assay: concentration in plasma after dosing; conditions: dosed: Isoeugenol, 17 mg/kg, oral, Male, F344/N; remark: listed apart in the source
Rat [7] = assay: concentration in plasma after dosing; conditions: dosed: Isoeugenol, 17 mg/kg, oral, Female, F344/N; remark: listed apart in the source
Rat [8] = assay: concentration in plasma after dosing; conditions: 0.5 h; dosed: Isoeugenol; 70 mg/kg; oral; Male; F344/N
Rat [9] = assay: concentration in plasma after dosing; conditions: dosed: Tetralin, 20 mg/kg, iv, Female, Harlan Sprague Dawley
Rat [10] = assay: concentration in plasma after dosing; conditions: dosed: Tetralin, 2 mg/kg, iv, Male, F344
Rat [11] = assay: concentration in plasma after dosing; conditions: 2 h; dosed: Tetralin; 2 mg/kg; iv; Male; Harlan Sprague Dawley
Rat [12] = assay: concentration in plasma after dosing; conditions: dosed: Tetralin, 2 mg/kg, iv, Male, Harlan Sprague Dawley
Rat [13] = assay: concentration in plasma after dosing; conditions: dosed: Tetralin, 20 mg/kg, iv, Female, Harlan Sprague Dawley; remark: listed apart in the source
Rat [14] = assay: concentration in plasma after dosing; conditions: 2 h; dosed: Tetralin; 2 mg/kg; iv; Male; F344
Rat [15] = assay: concentration in plasma after dosing; conditions: dosed: Tetralin, 2 mg/kg, iv, Male, F344; remark: listed apart in the source
Rat [16] = assay: concentration in plasma after dosing; conditions: dosed: Tetralin, 2 mg/kg, iv, Male, F344; remark: listed apart in the source
Rat [17] = assay: concentration in plasma after dosing; conditions: dosed: Tetralin, 2 mg/kg, iv, Male, Harlan Sprague Dawley; remark: listed apart in the source
human = assay: concentration in blood after dosing; negative times count back from the end of exposure; conditions: dosed: methylethylketone, inhalation, duration: 4 hr, male
Outline: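 Points were largely digitised from plot screenshots with WebPlotDigitizer or otherwise copied from tables, and they remain in the units each source reported. They come from published in vivo toxicokinetic studies and two structured collections. Sampling and analytical methods follow each source and were often not reported.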

rat [18] = assay: concentration in blood after dosing; conditions: dosed: styrene, 3000 ppm, dermal, duration: 4 hr, male, F344

`C/C=C/c1ccc(O)c(OC)c1` [Isoeugenol] gave a concentration in plasma (Rat [1]; 0.75 h) of 32.4 ng/mL, a concentration in plasma (Rat [1]; 2 h) of 77.9 ng/mL and a concentration in plasma (Rat [2]; 10 min) of 850 ng/mL. The concentration in plasma (Rat [2]; 1.5 h) was 97 ng/mL, the concentration in plasma (Rat [3]; 20 min) was 557 ng/mL and the concentration in plasma (Rat [3]; 4 h) was 339 ng/mL. The concentration in plasma (Rat [4]; 2 min) was 25.6 ng/mL, the concentration in plasma (Rat [4]; 1.5 h) was 26 ng/mL and the concentration in plasma (Rat [5]; 1 h) was 39.5 ng/mL. It also gave a concentration in plasma (Rat [5]; 6 h) of 27.7 ng/mL, a concentration in plasma (Rat [6]; 1 h) of 28.4 ng/mL and a concentration in plasma (Rat [6]; 3 h) of 68.6 ng/mL. It also gave a concentration in plasma (Rat [7]; 0.75 h) of 40.3 ng/mL, a concentration in plasma (Rat [7]; 6 h) of 74.4 ng/mL and a concentration in plasma (Rat [8]) of 469 ng/mL.
With `c1ccc2c(c1)CCCC2` [Tetralin] the concentration in plasma (Rat [9]; 0.5017 h) was 5.04 µg/g, the concentration in plasma (Rat [9]; 8 h) was 0.0561 µg/g and the concentration in plasma (Rat [10]; 1 h) was 0.0668 µg/g. The concentration in plasma (Rat [10]; 24 h) was 0.00063 µg/g, the concentration in plasma (Rat [11]) was 0.0179 µg/g and the concentration in plasma (Rat [12]; 307 s) was 1.62 µg/g. It also gave a concentration in plasma (Rat [12]; 4 h) of 0.0072 µg/g, a concentration in plasma (Rat [13]; 0.25 h) of 10.9 µg/g and a concentration in plasma (Rat [13]; 6 h) of 0.111 µg/g. For the same compound, the concentration in plasma (Rat [14]) was 0.0271 µg/g, the concentration in plasma (Rat [15]; 0.2517 h) was 0.63 µg/g and the concentration in plasma (Rat [15]; 6 h) was 0.00762 µg/g. For the same compound, the concentration in plasma (Rat [16]; 0.75 h) was 0.105 µg/g, the concentration in plasma (Rat [16]; 12 h) was 0.00167 µg/g and the concentration in plasma (Rat [17]; 1 h) was 0.0468 µg/g. The concentration in plasma (Rat [17]; 24 h) was 0.00083 µg/g.
Work on `CCC(C)=O` [methylethylketone] yielded a concentration in blood (human; 0.1373 h, 400 ppm) of 216 µM, a concentration in blood (human; 0.1381 h, 200 ppm) of 70.4 µM and a concentration in blood (human; 0.1632 h, 25 ppm) of 2.96 µM. The concentration in blood (human; 0.1664 h, 25 ppm) was 3.3 µM, the concentration in blood (human; 0.3028 h, 200 ppm) was 74.4 µM and the concentration in blood (human; 0.3068 h, 400 ppm) was 201 µM. It also gave a concentration in blood (human; 0.3094 h, 200 ppm) of 54.5 µM, a concentration in blood (human; 0.3251 h, 25 ppm) of 2.53 µM and a concentration in blood (human; 0.3266 h, 25 ppm) of 2.69 µM. It also gave a concentration in blood (human; 28 min, 400 ppm) of 171 µM, a concentration in blood (human; 0.4719 h, 200 ppm) of 65.3 µM and a concentration in blood (human; 0.4774 h, 25 ppm) of 2.09 µM. The concentration in blood (human; 0.4845 h, 200 ppm) was 49.1 µM, the concentration in blood (human; 0.4885 h, 25 ppm) was 2.26 µM and the concentration in blood (human; 0.9614 h, 200 ppm) was 40.1 µM. The concentration in blood (human; 0.9652 h, 200 ppm) was 50.5 µM, the concentration in blood (human; 0.9754 h, 400 ppm) was 150 µM and the concentration in blood (human; 0.9842 h, 25 ppm) was 1.52 µM. For the same compound, the concentration in blood (human; 0.985 h, 25 ppm) was 1.61 µM, the concentration in blood (human; 1.481 h, 200 ppm) was 44.7 µM and the concentration in blood (human; 1.482 h, 200 ppm) was 22.9 µM. The concentration in blood (human; 1.484 h, 400 ppm) was 121 µM, the concentration in blood (human; 1.968 h, 200 ppm) was 25.4 µM and the concentration in blood (human; 1.969 h, 200 ppm) was 17.2 µM. The concentration in blood (human; 1.978 h, 400 ppm) was 115 µM, the concentration in blood (human; 1.982 h, 25 ppm) was 0.771 µM and the concentration in blood (human; 1.983 h, 25 ppm) was 0.828 µM. It also gave a concentration in blood (human; 2.965 h, 200 ppm) of 24.3 µM, a concentration in blood (human; 2.966 h, 200 ppm) of 14.6 µM and a concentration in blood (human; 2.966 h, 400 ppm) of 98.4 µM. It also gave a concentration in blood (human; 2.996 h, 25 ppm) of 0.635 µM, a concentration in blood (human; 3 h, 25 ppm) of 0.521 µM and a concentration in blood (human; 3.971 h, 200 ppm) of 9.24 µM. It also gave a concentration in blood (human; 3.974 h, 200 ppm) of 5.93 µM, a concentration in blood (human; 4.006 h, 25 ppm) of 0.63 µM and a concentration in blood (human; 4.01 h, 25 ppm) of 0.532 µM. It also gave a concentration in blood (human; 4.323 h, 400 ppm) of 48 µM, a concentration in blood (human; 4.987 h, 400 ppm) of 33.2 µM and a concentration in blood (human; 5.414 h, 200 ppm) of 3.68 µM. It also gave a concentration in blood (human; 5.418 h, 200 ppm) of 2.75 µM, a concentration in blood (human; 7.74 h, 200 ppm) of 1.75 µM and a concentration in blood (human; -46 s, 400 ppm, during exposure) of 230 µM. It also gave a concentration in blood (human; -1 min, 200 ppm, during exposure) of 93 µM, a concentration in blood (human; -69 s, 25 ppm, during exposure) of 4.74 µM and a concentration in blood (human; -83 s, 200 ppm, during exposure) of 100 µM. It also gave a concentration in blood (human; -122 s, 25 ppm, during exposure) of 4.68 µM, a concentration in blood (human; -0.7835 h, 200 ppm, during exposure) of 86.7 µM and a concentration in blood (human; -0.7876 h, 200 ppm, during exposure) of 88.3 µM. The concentration in blood (human; -1.006 h, 400 ppm, during exposure) was 215 µM, the concentration in blood (human; -1.012 h, 25 ppm, during exposure) was 4.01 µM and the concentration in blood (human; -1.022 h, 25 ppm, during exposure) was 4.44 µM. For the same compound, the concentration in blood (human; -1.508 h, 200 ppm, during exposure) was 69.5 µM, the concentration in blood (human; -1.527 h, 200 ppm, during exposure) was 81.5 µM and the concentration in blood (human; -1.994 h, 400 ppm, during exposure) was 177 µM. For the same compound, the concentration in blood (human; -2.012 h, 25 ppm, during exposure) was 3.56 µM, the concentration in blood (human; -2.017 h, 25 ppm, during exposure) was 3.04 µM and the concentration in blood (human; -2.503 h, 400 ppm, during exposure) was 162 µM. The concentration in blood (human; -2.505 h, 200 ppm, during exposure) was 58.5 µM, the concentration in blood (human; -2.506 h, 200 ppm, during exposure) was 55 µM and the concentration in blood (human; -2.992 h, 400 ppm, during exposure) was 112 µM. For the same compound, the concentration in blood (human; -2.993 h, 25 ppm, during exposure) was 2.68 µM, the concentration in blood (human; -2.997 h, 25 ppm, during exposure) was 3.29 µM and the concentration in blood (human; -3.243 h, 200 ppm, during exposure) was 41.8 µM. The concentration in blood (human; -3.248 h, 200 ppm, during exposure) was 54.2 µM, the concentration in blood (human; -3.477 h, 400 ppm, during exposure) was 80 µM and the concentration in blood (human; -3.505 h, 25 ppm, during exposure) was 2.71 µM. It also gave a concentration in blood (human; -3.508 h, 25 ppm, during exposure) of 2.38 µM, a concentration in blood (human; -3.661 h, 400 ppm, during exposure) of 68.3 µM and a concentration in blood (human; -3.67 h, 25 ppm, during exposure) of 2.79 µM. For the same compound, the concentration in blood (human; -3.681 h, 25 ppm, during exposure) was 2.14 µM, the concentration in blood (human; -3.739 h, 200 ppm, during exposure) was 24.1 µM and the concentration in blood (human; -3.827 h, 25 ppm, during exposure) was 2.22 µM. It also gave a concentration in blood (human; -3.83 h, 400 ppm, during exposure) of 47.8 µM, a concentration in blood (human; -3.835 h, 25 ppm, during exposure) of 1.85 µM and a concentration in blood (human; -3.993 h, 25 ppm, during exposure) of 0.263 µM. It also gave a concentration in blood (human; -3.994 h, 25 ppm, during exposure) of 0.18 µM.
`C=Cc1ccccc1` [styrene] showed a concentration in blood (rat [18]; 0.5 h) of 2860 ng/mL, a concentration in blood (rat [18]; 1 h) of 8010 ng/mL and a concentration in blood (rat [18]; 2 h) of 4910 ng/mL. The concentration in blood (rat [18]; 3 h) was 11300 ng/mL and the concentration in blood (rat [18]; 4 h) was 10200 ng/mL.

Source: EPA's CvTdb concentration-time database
